Data set [1] can be described thus: Cytotoxicity against human RBC assessed as hemolysis after 1 hr by microplate reader method. The format is cell-based, Erythrocyte. Conditions: red blood cells (RBC). In short, it runs like this: (§1)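 Washed RBCs from EDTA blood of healthy donors mixed 1:1 with compound in PBS (100 to 6.25 μM), 1 h at 37 °C, then centrifuged. Supernatant absorbance at 550 nm, reference 620 nm; % hemolysis = (A − A0)/(Amax − A0) × 100, PBS background, water as 100%. Triplicates.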

A short description of data set [2]: Cytotoxicity against human THP1 cells after 48 hrs by propidium iodide and SYBR14 satining-base flow cytometry. The format is cell-based. Conditions: THP-1 cells. The gist of the method:
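THP-1 cells at 1×10^6 cells/mL treated with compound (50 to 1.56 μM); stained with 12 μM PI and 100 nM SYBR-14 and live/dead ratio read by flow cytometry (488 nm laser; 545 and 645 nm emission). Incubation time given as 72 h in methods, 48 h in figure legend. Triplicates; CC50 derived from dose–response.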
(Flow cytometry measures light scatter and fluorescence of single cells or particles in a stream.)

Data set [3] can be described thus: Cytotoxicity against human RBC assessed as hemolysis at 100 uM after 1 hr by microplate reader method. Conditions: red blood cells (RBC), read-out: Activity. The format is cell-based, Erythrocyte. In short, it runs like this:
as §1

Data set [4] has as its system Leishmania infantum. Description: Antileishmanial activity against Leishmania infantum A1 amastigotes infected in human THP1 cells assessed as reduction in intracellular parasite load after 48 hrs by Giemsa staining. The format is functional, organism-based. Conditions: A1, THP-1, 48 h. In short, it runs like this: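 THP-1 differentiated with 1 μM retinoic acid for 72 h, then infected overnight with L. infantum promastigotes at 8:1 parasite/cell, 37 °C/5% CO2. Free parasites removed over Histopaque 1077; cells at 4 × 10^5/mL exposed to compound 48 h at 37 °C/5% CO2. Infected cells counted microscopically after Giemsa staining; IC50 ± σ by sigmoidal regression, three independent experiments.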

The nature of data set [5]: Ratio of miltefosine HC50 to compound HC50 for human RBC. The format is cell-based, Erythrocyte. Conditions: red blood cells (RBC), read-out: Ratio IC50.
The nature of data set [6]: Aqueous solubility in water by UV spectrophotometry. The following applies: buffer.
Data set [7] concerns Leishmania donovani. The data set is described as follows: Antileishmanial activity against Leishmania donovani MHOM/IN/80/DD8/LEM 703 promastigotes after 72 hrs by propidium iodide and SYBR14 satining-base flow cytometry. The format is functional, organism-based. Conditions: MHOM/IN/80/DD8/LEM 703, 72 h. The gist of the method:
(§2)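 Promastigotes grown in RPMI 1640 with 10% FCS, L-glutamine and antibiotics at 26 °C; seeded at 1×10^6 cells/mL with compound (DMSO/ethanol 50:50 stock, 2-fold dilutions 100 to 0.8 μM in medium) at 26 °C for 72 h. Stained with 12 μM PI and 100 nM SYBR-14 in HEPES-buffered saline with 10% BSA; live/dead read by flow cytometry. IC50 ± σ by sigmoidal regression, three independent experiments.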

In data set [8] the test system is Leishmania infantum. Description: Antileishmanial activity against Leishmania infantum MHOM/TN/80/IPT1/LEM 235 promastigotes after 72 hrs by propidium iodide and SYBR14 satining-base flow cytometry. The format is functional, organism-based. Conditions: MHOM/TN/80/IPT1/LEM 235, 72 h. The gist of the method: as §2
Data set [9] has as its system Leishmania infantum. Description: Ratio of miltefosine IC50 to compound IC50 for Leishmania infantum A1 amastigotes infected in human THP1 cells. The format is functional, THP-1.

Molecules are shown by their SMILES.

Broadly, the HC50 is the concentration that lyses half of the red blood cells. For orientation: CC50 means the concentration at which the toxic effect on the cells reaches its halfway point. One may read the IC50 as the concentration that gives 50% inhibition. Regarding `CCCCCCN(CCO)c1c([N+](=O)[O-])cc(C(F)(F)F)cc1[N+](=O)[O-]`, the HC50 at 1 h in data set [1] is more than 100 µM. In addition, in [2], the midpoint of cytotoxicity, the CC50 at 48 h, lay at 10 µM. In addition, the hemolysis at 1 h, 100 µM in [3] amounted to 0.7%. In addition, in data set [4], the IC50 is more than 50 µM. The selectivity ratio in data set [5] came to 2. This molecule also registered a solubility in [6] of 5.7 ppm.
For `O=[N+]([O-])c1cc(C(F)(F)F)cc([N+](=O)[O-])c1N1CCCCC1`, in data set [1], the HC50 at 1 h is more than 100 µM. In addition, in [2], the CC50 at 48 h is more than 50 µM. For the same molecule, the hemolysis at 1 h, 100 µM in [3] was 1.2%. Besides, the IC50 in [4] was more than 50 µM. The selectivity ratio in data set [5] turned out to be 2. This molecule also registered a solubility in [6] of 0.8 ppm.
Take `O=[N+]([O-])c1cc(C(F)(F)F)cc([N+](=O)[O-])c1NC1CCCCC1`: in data set [1], the HC50 at 1 h is more than 100 µM. This molecule also came in with a CC50 at 48 h in [2] of more than 50 µM. The hemolysis at 1 h, 100 µM in data set [3] was found to be 1.1%. Also, the IC50 in [4] is 9.1 µM. The selectivity ratio in [5] turned out to be 2. For the same molecule, in data set [6], the solubility came out at 0.1 ppm.
As to `CN(C)c1c([N+](=O)[O-])cc(C(F)(F)F)cc1[N+](=O)[O-]`, in [1], the HC50 at 1 h was more than 100 µM. Further, the IC50 in data set [7] was more than 100 µM; in [4] it was 7.3 µM; in [8], more than 100 µM. Besides, the CC50 at 48 h in data set [2] is more than 50 µM. Moreover, in data set [3], the hemolysis at 1 h, 100 µM stood at 0%. Moreover, in data set [5], the selectivity ratio was 2. In [6], this molecule came in with a solubility of 4.6 ppm.
As for `CCCCN(CCO)c1c([N+](=O)[O-])cc(C(F)(F)F)cc1[N+](=O)[O-]`, the HC50 at 1 h in [1] was more than 100 µM. The figures for the IC50 in data set [7], in [4] and in data set [8] were more than 100 µM, 1.2 µM and more than 100 µM, respectively. The CC50 at 48 h in data set [2] is more than 50 µM. The hemolysis at 1 h, 100 µM in [3] was determined as 0.5%. In addition, in data set [5], the selectivity ratio is 2. In addition, the “Ratio IC50” value in data set [9] worked out at 2.5. This molecule also displayed a solubility in data set [6] of 22.6 ppm.
For the molecule `O=[N+]([O-])c1cc(C(F)(F)F)cc([N+](=O)[O-])c1N1CCOCC1`, the HC50 at 1 h in [1] is more than 100 µM. Further, the IC50 in [7] was more than 100 µM; in data set [4], 0.5 µM; in data set [8], more than 100 µM. The molecule further came in with a CC50 at 48 h in data set [2] of more than 50 µM. Besides, the hemolysis at 1 h, 100 µM in data set [3] came to 0.3%. Also, the selectivity ratio in data set [5] was determined as 2. The Ratio IC50 in data set [9] amounted to 5. This molecule yielded a solubility in [6] of 18.6 ppm.
`O=[N+]([O-])c1cc(C(F)(F)F)cc([N+](=O)[O-])c1Nc1ccc(O)cc1`: the HC50 at 1 h in data set [1] was more than 100 µM. For the same molecule, the IC50 in [7] is 0.6 µM; in [4] it was 1.8 µM; in data set [8], 2.2 µM. This molecule also showed a CC50 at 48 h in data set [2] of 40 µM. In data set [3], the hemolysis at 1 h, 100 µM was 1.4%. Also, in data set [5], the selectivity ratio is 2. Besides, the solubility in data set [6] was found to be 11.4 ppm.
For the molecule `O=[N+]([O-])c1cc(C(F)(F)F)cc([N+](=O)[O-])c1Nc1ccccc1O`, the HC50 at 1 h in data set [1] was more than 100 µM. Also, the CC50 at 48 h in [2] was more than 50 µM. For the same molecule, the hemolysis at 1 h, 100 µM in [3] worked out at 1.2%. In [4], the IC50 turned out to be 1.1 µM. For the same molecule, the selectivity ratio in data set [5] came out at 2. The “Ratio IC50” value in [9] amounted to 2.5. Further, the solubility in [6] was 20 ppm.
For `CCCN(CCC)c1c([N+](=O)[O-])cc(C(F)(F)F)cc1[N+](=O)[O-]` [TRIFLURALIN], in data set [1], the HC50 at 1 h is more than 100 µM. In addition, the figures for the IC50 in data set [7], in data set [4] and in [8] were more than 100 µM, more than 50 µM and more than 100 µM, respectively. This molecule showed a CC50 at 48 h in data set [2] of more than 50 µM. Besides, the hemolysis at 1 h, 100 µM in data set [3] amounted to 1.3%. The selectivity ratio in data set [5] was 2. In [6], this molecule displayed a solubility of 0.5 ppm.
For `CCCN(CCO)c1c([N+](=O)[O-])cc(C(F)(F)F)cc1[N+](=O)[O-]`, the HC50 at 1 h in [1] was more than 100 µM. Besides, the IC50 in [7] is more than 100 µM; in [4] it was more than 50 µM; in data set [8] it was more than 100 µM. The molecule further came in with a CC50 at 48 h in [2] of more than 50 µM. For the same molecule, the hemolysis at 1 h, 100 µM in [3] came out at 0.2%. Besides, the selectivity ratio in [5] worked out at 2. In data set [6], this molecule yielded a solubility of 72.3 ppm.
For the molecule `O=[N+]([O-])c1cc(C(F)(F)F)cc([N+](=O)[O-])c1Nc1cccc(O)c1`, the HC50 at 1 h in data set [1] is more than 100 µM. In addition, the CC50 at 48 h in data set [2] came to 35 µM. The hemolysis at 1 h, 100 µM in data set [3] was 1.4%. For the same molecule, the IC50 in [4] stood at 2.2 µM. For the same molecule, in data set [5], the selectivity ratio amounted to 2. This molecule also yielded a solubility in data set [6] of 9.5 ppm.
As for `CCCCCN(CCO)c1c([N+](=O)[O-])cc(C(F)(F)F)cc1[N+](=O)[O-]`, the HC50 at 1 h in [1] is more than 100 µM. Further, the CC50 at 48 h in data set [2] is more than 50 µM. Also, the hemolysis at 1 h, 100 µM in data set [3] was 0.8%. For the same molecule, the IC50 in [4] is more than 50 µM. For the same molecule, the selectivity ratio in data set [5] was determined as 2. The solubility in data set [6] is given as 6 ppm.
In the case of `CCCCCCCCCCCCCCCCOP(=O)([O-])OCC[N+](C)(C)C` [MILTEFOSINE], the HC50 at 1 h in data set [1] was determined as 38.3 µM. In [2], this molecule showed a CC50 at 48 h of 28.6 µM. Also, in data set [4], the IC50 is 2.7 µM.
As to `CCN(CCO)c1c([N+](=O)[O-])cc(C(F)(F)F)cc1[N+](=O)[O-]`, the HC50 at 1 h in data set [1] is more than 100 µM. Besides, the IC50 was more than 100 µM in [7], more than 50 µM in [4] and more than 100 µM in [8]. In data set [2], this molecule yielded a CC50 at 48 h of more than 50 µM. Further, the hemolysis at 1 h, 100 µM in data set [3] turned out to be 0.4%. Moreover, the selectivity ratio in data set [5] came out at 2. The molecule also gave a solubility in data set [6] of 157.4 ppm.

For the origin of these results see ChEMBL document CHEMBL1157671, “Synthesis and biological evaluation of trifluralin analogues as antileishmanial agents” (Bioorg Med Chem, 2010).
